ChEMBL document CHEMBL4725448, “Substituted Azabicyclo[2.2.1]heptanes as Selective Orexin-1 Antagonists: Discovery of JNJ-54717793” (ACS Med Chem Lett, 2020)
≈ marks a conversion by molar mass, not a printed value.

Tests used:
[1] = Drug concentration in Sprague-Dawley rat plasma at 30 mg/kg, po after 0.5 hrs by LC-MS/MS analysis; format: ADME, organism-based
Outline: (§1)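 Brain and plasma levels (ng/mL) sampled 0.5 h after oral dosing at 10 or 30 mg/kg, alongside the ex vivo tenia tecta occupancy study.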

[2] = Stability in rat liver microsomes assessed as extraction ratio; format: ADME, Microsome; settings: read-out: ERH
Outline: (§2)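 Metabolic stability in human or rat liver microsomes, expressed as extraction ratios.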

[3] = Ex vivo receptor occupancy at OX1R in Sprague-Dawley rat brain tenia tecta using [3H]SB-674042 labelling at 30 mg/kg, po measured after 2 hrs by autoradiography; format: functional
Outline: (§3)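 Ex vivo OX1R binding autoradiography in rat tenia tecta after a 30 mg/kg po dose; percent occupancy read at 0.5 and 2 h.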

[4] = Ex vivo receptor occupancy at OX1R in Sprague-Dawley rat brain tenia tecta using [3H]SB-674042 labelling at 30 mg/kg, po measured after 0.5 hrs by autoradiography; format: functional; outline: as §3
[5] = Drug concentration in Sprague-Dawley rat brain at 30 mg/kg, po after 0.5 hrs by LC-MS/MS analysis; format: ADME, organism-based; settings: read-out: Ct; outline: as §1
[6] = target: T1, Orexin/Hypocretin receptor type 1 (Homo sapiens, UniProt O43613); experiment: Binding affinity to human […]
T1 sequence (O43613 whole entry): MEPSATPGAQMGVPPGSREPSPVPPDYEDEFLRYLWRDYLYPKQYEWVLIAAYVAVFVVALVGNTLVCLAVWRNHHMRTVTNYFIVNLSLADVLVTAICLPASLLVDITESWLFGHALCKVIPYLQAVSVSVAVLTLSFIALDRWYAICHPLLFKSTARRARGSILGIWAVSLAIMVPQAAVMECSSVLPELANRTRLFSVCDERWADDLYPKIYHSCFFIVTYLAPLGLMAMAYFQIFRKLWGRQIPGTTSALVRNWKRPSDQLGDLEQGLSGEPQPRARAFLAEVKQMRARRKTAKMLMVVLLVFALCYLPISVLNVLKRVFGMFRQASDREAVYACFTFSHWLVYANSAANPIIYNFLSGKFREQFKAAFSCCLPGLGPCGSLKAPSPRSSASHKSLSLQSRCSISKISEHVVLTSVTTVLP

[7] = Stability in human liver microsomes assessed as extraction ratio; format: ADME, Microsome; settings: read-out: ERH; outline: as §2
Orexin receptor type 2 = target: T2, Orexin receptor type 2 (Homo sapiens, UniProt O43614); experiment: Binding affinity to human OX2R
T2 sequence (O43614 whole entry): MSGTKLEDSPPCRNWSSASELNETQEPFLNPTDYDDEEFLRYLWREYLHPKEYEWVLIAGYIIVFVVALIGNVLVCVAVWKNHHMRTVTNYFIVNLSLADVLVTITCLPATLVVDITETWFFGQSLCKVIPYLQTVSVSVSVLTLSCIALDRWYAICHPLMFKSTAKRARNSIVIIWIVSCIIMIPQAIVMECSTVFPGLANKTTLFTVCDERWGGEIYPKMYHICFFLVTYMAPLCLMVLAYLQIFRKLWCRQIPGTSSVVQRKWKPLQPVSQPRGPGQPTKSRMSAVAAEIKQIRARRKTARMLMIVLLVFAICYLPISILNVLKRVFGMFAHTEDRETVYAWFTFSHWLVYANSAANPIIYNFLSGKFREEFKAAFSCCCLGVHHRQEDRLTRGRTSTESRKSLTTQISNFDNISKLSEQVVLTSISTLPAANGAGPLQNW

Homo sapiens = species on record: Homo sapiens; experiment: Selectivity index, ratio of Ki for human OX2R to Ki for human OX1R
[8] = Ex vivo receptor occupancy at OX1R in Sprague-Dawley rat brain tenia tecta using [3H]SB-674042 labelling at 10 mg/kg, po measured after 0.5 hrs by autoradiography; format: functional
Outline: (§4)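 Rats received a single oral dose, and OX1R occupancy was measured by ex vivo binding autoradiography in brain tenia tecta sections at 0.5, 2 and 6 h after dosing. Occupancy is expressed as percent. Brain and plasma drug levels (ng/mL) were also sampled at the 0.5 h time point.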

[9] = Permeability across apical to basolateral side in MDCK cells; format: ADME, cell-based, Canis lupus familiaris; settings: dog
PXR (NR1I2) = target: T3, PXR (NR1I2) (Homo sapiens, UniProt O75469); experiment: Induction of human PXR at 10 uM relative to control; format: ADME; settings: read-out: Activity
T3 sequence (O75469 whole entry): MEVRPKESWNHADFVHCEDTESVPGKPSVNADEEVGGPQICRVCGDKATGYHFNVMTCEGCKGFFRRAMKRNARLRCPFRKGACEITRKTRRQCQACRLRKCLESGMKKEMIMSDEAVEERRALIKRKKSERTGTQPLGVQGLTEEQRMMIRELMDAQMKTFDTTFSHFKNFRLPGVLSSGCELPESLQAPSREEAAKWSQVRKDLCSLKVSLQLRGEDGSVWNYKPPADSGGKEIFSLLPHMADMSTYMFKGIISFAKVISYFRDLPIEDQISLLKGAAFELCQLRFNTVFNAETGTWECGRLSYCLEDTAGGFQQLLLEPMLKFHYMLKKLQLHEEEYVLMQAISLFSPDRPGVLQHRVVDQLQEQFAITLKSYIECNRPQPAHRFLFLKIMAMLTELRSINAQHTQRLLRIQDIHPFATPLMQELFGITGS
Outline: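 Human PXR activation as an indirect measure of CYP3A4 induction, at 10 μM, expressed as % of rifampicin control activation.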

[10] = Ex vivo receptor occupancy at OX1R in Sprague-Dawley rat brain tenia tecta using [3H]SB-674042 labelling at 10 mg/kg, po measured after 2 hrs by autoradiography; format: functional; outline: as §4
[11] = Protein binding in rat plasma assessed as free fraction; format: ADME, cell-free
[12] = Drug concentration in Sprague-Dawley rat brain at 10 mg/kg, po after 0.5 hrs by LC-MS/MS analysis; format: ADME, organism-based; settings: read-out: Ct; outline: as §1
[13] = Drug concentration in Sprague-Dawley rat plasma at 10 mg/kg, po after 0.5 hrs by LC-MS/MS analysis; format: ADME, organism-based; outline: as §1
[14] = Permeability across basolateral to apical side in MDCK cells; format: ADME, cell-based, Canis lupus familiaris; settings: dog
[15] = Ex vivo receptor occupancy at OX1R in Sprague-Dawley rat brain tenia tecta using [3H]SB-674042 labelling at 10 mg/kg, po measured after 6 hrs by autoradiography; format: functional; outline: as §4
[16] = Protein binding in rat brain assessed as free fraction; format: ADME, tissue-based
[17] = Protein binding in human plasma assessed as free fraction; format: ADME, cell-free
[18] = Ex vivo receptor occupancy at OX1R in po dosed rat tenia tecta after 60 mins; format: functional, organism-based; settings: 1 h

Row | Structure (SMILES) | hepatic extraction ratio [2] | Ki [6] [nM] | hepatic extraction ratio [7] | Ki (Orexin receptor type 2) [nM] | further results
1 | O=C(c1ccc(F)cc1-c1ncccn1)N1[C@@H]2CC[C@H]1[C@H](Nc1cnc(C(F)(F)F)cn1)C2 | 0.76 | 61 | 0.81 | 1700 | concentration at 0.5 h [1]: 257 ng/mL; Activity [3]: 17%; Activity [4]: 75%; concentration at 0.5 h [5]: 37 ng/mL
2 | COc1ccc(C[C@H]2c3cc(OC)c(OC)cc3CCN2[C@@H](C(=O)NC(C)C)c2ccccc2)cc1OC | – | 6 | – | – | –
3 | O=C(c1ccccc1-n1nccn1)N1C2CCC1C(Nc1ncc(C(F)(F)F)cn1)C2 (racemic) | – | 180 | – | – | –
4 | O=C(c1ccccc1-n1nccn1)N1C2CCC1C(Nc1ccc(Cl)cn1)C2 (racemic) | > 0.92 | 96 | 0.88 | 2130 | Ratio Ki (Homo sapiens): 20
5 | O=C(c1ccccc1-c1ncccn1)N1[C@@H]2CC[C@H]1[C@H](Nc1cnc(C(F)(F)F)cn1)C2 | 0.38 | 19 | < 0.3 | 520 | Activity [8]: 77%; Papp A→B [9]: 1.1 ×10⁻⁶ cm/s; activity at 10 µM (PXR (NR1I2)): 18%; Activity [10]: 83%; fraction unbound [11]: 0.214; concentration at 0.5 h [12]: 296 ng/mL; concentration at 0.5 h [13]: 1480 ng/mL; Papp B→A [14]: 68 ×10⁻⁶ cm/s; Activity [15]: 48%; fraction unbound [16]: 0.067; fraction unbound [17]: 0.15
6 | O=C(c1cccc(F)c1-c1ncccn1)N1[C@@H]2CC[C@H]1[C@H](Nc1ccc(C(F)(F)F)cn1)C2 | 0.82 | – | 0.75 | – | Activity [8]: 70%; Activity [10]: 69%; concentration at 0.5 h [12]: 72 ng/mL; concentration at 0.5 h [13]: 586 ng/mL; Activity [15]: 21%
7 | O=C(c1cccn2ccnc12)N1CCC(F)(F)[C@@H](Oc2ccc3ccccc3n2)C1 | – | 1.8 | – | 1010 | –
8 | O=C(c1cccc(F)c1-c1ncccn1)N1[C@@H]2CC[C@H]1[C@H](Nc1ncc(C(F)(F)F)cc1F)C2 | 0.8 | 15 | 0.49 | 1100 | Activity [8]: 81%; Papp A→B [9]: 7.7 ×10⁻⁶ cm/s; activity at 10 µM (PXR (NR1I2)): 39%; Activity [10]: 70%; fraction unbound [11]: 0.064; concentration at 0.5 h [12]: 539 ng/mL; concentration at 0.5 h [13]: 837 ng/mL; Papp B→A [14]: 71.3 ×10⁻⁶ cm/s; Activity [15]: 46%; fraction unbound [16]: 0.027; EC50 [18]: 0.25 µg/mL (≈ 0.526 µM); ED50 ([18]; po, time 60 min): 4.8 mg/kg; fraction unbound [17]: 0.056
9 | Cc1ccc(-n2nccn2)c(C(=O)N2C3CCC2C(Nc2ccc(C(F)(F)F)cn2)C3)n1 (racemic) | > 0.92 | 75 | 0.93 | – | –
10 | O=C(c1cc(F)ccc1-c1ncccn1)N1C2CCC1C(COc1ccc(F)cn1)C2 (racemic) | 0.76 | 41 | 0.81 | 160 | –
11 | O=C(c1ccccc1-c1cccs1)N1C2CCC1C(COc1ccc(F)cn1)C2 (racemic) | > 0.92 | – | > 0.95 | 13 | –
12 | Cc1ccc(-c2ncccn2)c(C(=O)N2[C@@H]3CC[C@H]2[C@H](COc2ccccn2)C3)n1 | 0.82 | 19 | 0.61 | 230 | –
13 | O=C(c1cc(F)ccc1-c1ncccn1)N1[C@@H]2CC[C@H]1[C@H](Nc1cnc(C(F)(F)F)cn1)C2 | – | 65 | – | 730 | –
14 | Cc1ccc(-n2nccn2)c(C(=O)N2C3CCC2C(COc2ccc(F)cn2)C3)c1 (racemic) | – | – | – | 72 | concentration at 0.5 h [1]: 55 ng/mL; Activity [3]: 43%; Activity [4]: 49%; concentration at 0.5 h [5]: 16 ng/mL
15 | O=C(c1cccc(F)c1-c1ncccn1)N1[C@@H]2CC[C@H]1[C@H](Nc1ncc(C(F)(F)F)cc1Cl)C2 | 0.83 | 14 | 0.61 | 540 | –
16 | O=C(c1cc(F)ccc1-n1nccn1)N1C2CCC1C(COc1ccc(F)cn1)C2 (racemic) | 0.8 | 59 | 0.81 | 200 | –
17 | Cc1ccc(-n2nccn2)c(C(=O)N2C3CCC2C(COc2ccc(C(F)(F)F)cn2)C3)n1 (racemic) | – | 500 | – | 420 | –
18 | O=C(c1c(F)cccc1-c1ncccn1)N1[C@@H]2CC[C@H]1[C@H](Nc1cnc(C(F)(F)F)cn1)C2 | – | – | – | 560 | Activity [8]: 51%; Activity [10]: 43%; concentration at 0.5 h [12]: 654 ng/mL; concentration at 0.5 h [13]: 1600 ng/mL; Activity [15]: 29%
19 | O=C(c1ccccc1-n1nccn1)N1[C@@H]2CC[C@H]1[C@H](Nc1cnc(C(F)(F)F)cn1)C2 | 0.31 | 30 | < 0.3 | 770 | –
20 | O=C(c1ccccc1-n1nccn1)N1C2CCC1C(Nc1cnc(C(F)(F)F)cn1)C2 (racemic) | 0.55 | 62 | 0.36 | 1250 | –
21 | O=C(c1cccc(F)c1-c1ncccn1)N1C2CCC1C(Oc1cnc(C(F)(F)F)cn1)C2 (racemic) | – | 100 | – | 5500 | –
22 | O=C(c1ccccc1-n1nccn1)N1C2CCC1C(Nc1ccc(C(F)(F)F)cn1)C2 (racemic) | 0.87 | 52 | 0.69 | 1400 | –
23 | Cc1ccc(-n2nccn2)c(C(=O)N2[C@@H]3CC[C@H]2[C@H](COc2ccccn2)C3)n1 | – | – | – | – | concentration at 0.5 h [1]: 118 ng/mL; Activity [3]: 20%; Activity [4]: 50%; concentration at 0.5 h [5]: 8 ng/mL
24 | Cc1ccc(-n2nccn2)c(C(=O)N2[C@@H]3CC[C@H]2[C@H](COc2ccc(F)cn2)C3)n1 | – | – | – | – | concentration at 0.5 h [1]: 930 ng/mL; Activity [3]: 30%; Activity [4]: 50%; concentration at 0.5 h [5]: 313 ng/mL
25 | O=C(c1ccccc1-n1nccn1)N1C2CCC1C(Oc1ccc(C(F)(F)F)cn1)C2 (racemic) | – | 130 | – | 2700 | –
26 | O=C(c1nccc2[nH]cnc12)N1CCC(F)(F)[C@@H](Oc2ccc3ccccc3n2)C1 | – | 5.2 | – | – | –
27 | Cc1ccc(-c2ncccn2)c(C(=O)N2C3CCC2C(COc2ccc(F)cn2)C3)c1 (racemic) | 0.89 | 8.7 | 0.91 | 40 | –
28 | O=C(c1cccc(F)c1-c1ncccn1)N1C2CCC1C(Oc1ccc(C(F)(F)F)cn1)C2 (racemic) | – | 130 | – | > 10000 | –
